“Also recorded” adds a separate entry of the source. Like-named read-outs stand apart in the source and are kept apart here.
How the values were obtained:
[1] = test system: L. donovani MHOM/IN/80/DD8 intracellular amastigotes; assay: L. donovani MHOM/IN/80/DD8 intracellular amastigote assay; type: cell-based, Leishmania donovani; details: for IC50: Leishmania donovani, THP-1, 96 h, read-out: IC50 (µM) [mean ± SD]
Summary of the method: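 THP-1 cells: 12,500/well, 25 ng/mL PMA, 24 h at 37 °C. PMA washed off; cells rested 48 h. Infected with metacyclic promastigotes from 7-day culture (host:parasite 1:2.5) for 24 h, then free parasites washed off. Test compound 80–0.004 μM (0.4% DMSO), 96 h. PFA fixation, SYBR green/CellMask stain. Infected cells normalized to 1 μM amphotericin B and 0.4% DMSO. Sigmoidal IC50, two independent experiments.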

THP-1 cells = assay: Macrophage; type: cell-based, human; details: vs L. donovani DD8 intracellular amastigotes
[2] = test system: L. donovani DD8 promastigotes; assay: Determination of the cidal action of compounds; type: cell-based, Leishmania donovani; details: after 24 h incubation
Summary of the method: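 DD8 promastigotes from two cultures in separate M199 media (N = 2) seeded at 5 × 10^5 parasites/mL. Test compound added; cell numbers counted at each time point. Absence of cells at a concentration was scored as cidal.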

[3] = test system: L. donovani DD8 promastigotes; assay: Selection of resistant parasites under increasing drug pressure; type: cell-based, Leishmania donovani
Summary of the method: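 DD8 promastigotes were cultured under gradually increasing concentrations of each drug, starting at a sublethal level, to select resistant strains. Resistance was confirmed with the promastigote viability assay.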

[4] = test system: Leishmania donovani promastigotes; details: cited from earlier work
[5] = test system: L. donovani MHOM/SD/62/1S-CL2D, LdBOB intracellular amastigotes; assay: L. donovani MHOM/SD/62/1S-CL2D, LdBOB intracellular amastigote assay; type: cell-based, Leishmania donovani; details: for IC50: Leishmania donovani, 72 h, read-out: IC50 (µM) [mean ± SD]; for fold difference in activity between L. donovani DD8 and LdBOB: intracellular amastigote 72 h assay; for Selectivity THP-1 cells: vs L. donovani LdBOB intracellular amastigotes, 72 h incubation
HEK-293 cells = assay: HEK-293 resazurin viability assay; type: cell-based, human; details: vs L. donovani DD8 intracellular amastigotes, 96 h incubation
[6] = test system: L. donovani DD8 promastigotes; assay: Time to kill assay; type: cell-based; details: Leishmania donovani, read-out: IC50, time to kill, promastigotes
Summary of the method: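 Time-kill: DD8 promastigotes exposed to test compound for 24, 48, 72 or 96 h in the promastigote viability assay. 14-point concentration series from 40 µM top; IC50 calculated at each exposure time.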

[7] = test system: amphotericin B resistant L. donovani DD8 promastigotes; assay: Activity on amphotericin B resistant parasites, promastigote assay; type: cell-based, Leishmania donovani
Summary of the method: (§1)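 Resistant DD8 promastigote lines were raised by culture under gradually increasing drug concentrations, starting sublethal. Resistant clones were then tested alongside the wild-type strain in the resazurin promastigote viability assay.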

[8] = test system: amphotericin B resistant L. donovani DD8 intracellular amastigotes; assay: Activity on amphotericin B resistant parasites, intracellular amastigote assay; type: cell-based, Leishmania donovani
Summary of the method: (§2)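 Drug-selected resistant DD8 promastigotes were used to infect PMA-differentiated THP-1 cells. Test compound activity was assessed in the intracellular amastigote assay and compared with the wild-type strain.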

[9] = test system: miltefosine resistant L. donovani DD8 promastigotes; assay: Activity on miltefosine resistant parasites, promastigote assay; type: cell-based, Leishmania donovani
Summary of the method: as §1

[10] = test system: miltefosine resistant L. donovani DD8 intracellular amastigotes; assay: Activity on miltefosine resistant parasites, intracellular amastigote assay; type: cell-based, Leishmania donovani
Summary of the method: as §2

[11] = Distribution coefficient estimation using chromatography; type: physicochemical; details: pH 7.4
Summary of the method: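 LogD estimated at pH 7.4 by gradient HPLC, correlating retention against standards of known partition coefficient.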

[12] = test system: L. infantum chagasi (MHOM/BR/1972/BH46); assay: In vivo L. infantum chagasi chronic hamster model, parasite load by qPCR; design: species or system golden hamsters (Mesocricetus auratus); details: for average number of amastigotes in the liver / average number of amastigotes in the spleen: group average
[13] = test system: L. infantum chagasi (MHOM/BR/1972/BH46); assay: Histopathological analysis of hamster liver and spleen; type: in vivo, golden hamsters (Mesocricetus auratus); details: infected hamsters, 10 mg/kg/day oral
[14] = test system: cytokines IL-10, IL-4, TGFβ, IFN-γ, IL-17 and TNFα; assay: Relative expression of cytokines by qPCR in hamster spleen and liver; type: in vivo, golden hamsters (Mesocricetus auratus); details: for TGF-β expression: compared to untreated (UTG)
Summary of the method: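 Hamsters in chronic infection (~60 days) treated 10 consecutive days: vehicle (0.5% carboxymethyl cellulose, oral), GLU 50 mg/kg/day ip, or test compound. Spleen/liver RNA reverse-transcribed; TaqMan qPCR normalized to hamster microglobulin at equal cDNA input; water as negative control. Cycling: 50 °C 2 min, 95 °C 10 min, 40 × (95 °C 15 s, 60 °C 1 min).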

[15] = test system: L. donovani DD8 intracellular amastigotes; assay: Time to kill assay; type: cell-based; details: Leishmania donovani, 24 h, read-out: IC50, time to kill, intracellular amastigotes
Summary of the method: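 Intracellular L. donovani amastigotes were exposed to test compound for 24, 48 or 72 h, with amphotericin B and miltefosine as reference drugs. A 14-point concentration–response series started at 40 µM, and an IC50 was derived for each exposure time. Other conditions followed the paper's intracellular amastigote assay.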

[16] = test system: L. tropica, L. aethiopica, L. mexicana, L. panamensis and L. donovani; details: read-out: EC50 values obtained for miltefosine; varied between species; cited from earlier work
L. donovani = details: read-out: mean IC50; L. donovani DD8; cited from earlier work
[17] = L. donovani DD8 intracellular amastigote assay (96 h)
[18] = BZ1, BZ1-I 10 mg/kg/day oral, GLU 50 mg/kg/day i.p.
[19] = BZ1, BZ1-I 10 mg/kg/day oral, GLU 50 mg/kg/day i.p., 10 days

| Compound | IC50 [1] [µM] | Selectivity THP-1 cells (THP-1 cells; 96 h incubation) | concentration at which no viable promastigotes were observed [2] [µM] | concentration withstood by resistant clones ([3]; after 428 days) [µM] | IC50 [5] [µM] | fold difference in activity between L. donovani DD8 and LdBOB [5] [fold] | Selectivity THP-1 cells [5] | Selectivity HEK-293 cells (HEK-293 cells) | Selectivity THP-1 cells (THP-1 cells; 72 h incubation) | IC50 ([6]; 24 h) [µM] | IC50 ([6]; 48 h) [µM] | activity against amphotericin B resistant strain compared to wild-type [7] | activity against amphotericin B resistant strain compared to wild-type [8] | activity against miltefosine resistant strain compared to wild-type [9] | activity against miltefosine resistant strain compared to wild-type [10] | parasite burden reduction in spleen [12, 18] [%] | average number of amastigotes in the liver [12, 19] [g⁻¹] | average number of amastigotes in the spleen [12, 19] [g⁻¹] | histopathological findings, liver [13] | histopathological findings, spleen [13] | also measured |
| --- | --- | --- | --- | --- | --- | --- | --- | --- | --- | --- | --- | --- | --- | --- | --- | --- | --- | --- | --- | --- | --- |
| C[C@@H]1[C@H](O)[C@@H](C)/C=C/C=C/C=C/C=C/C=C/C=C/C=C/[C@H](O[C@@H]2O[C@H](C)[C@@H](O)[C@H](N)[C@@H]2O)C[C@@H]2O[C@](O)(C[C@@H](O)C[C@@H](O)[C@H](O)CC[C@@H](O)C[C@@H](O)CC(=O)O[C@H]1C)C[C@H](O)[C@H]2C(=O)O [Amphotericin B, reference compound] | 0.2 ± 0.02 | 10.24 | 0.33 | 0.42 | – | – | – | – | – | – | – | – | – | – | – | – | – | – | – | – | resistance generated [4]: 20 fold |
| CCOc1ccc(Nc2c3c(nc4ccccc24)CCC3)cc1 [BZ1, N-(4-Ethoxyphenyl)-2,3-dihydro-1H-cyclopenta[b]quinolin-9-amine] | 0.59 ± 0.13 | >33.89 | 6.66 | 11 | 4.4 ± 0.12 | 5 | >11.76 | > 33 | >25.64 | 4.31 ± 0.22 | 2.37 ± 0.74 | no significant difference | no significant difference | no significant difference | no significant difference | 98.56 | 3020 | 25400 | inflammatory nodules in the hepatic parenchyma, lymph histiocytic inflammatory infiltrate in the portal space forming nodules | increase of macrophages in the red pulp forming nodular aggregates and granulomas | fold greater activity than miltefosine [1, 17]: 5 fold; fold lower in vitro activity than amphotericin B [1, 17]: ~ 3 fold; chromatographic logD [11]: 5; in vivo toxicity in the hamster VL model ([12]; 10 mg/kg/day oral, 10 days): does not exhibit in vivo toxicity; TNF-α expression ([14]; compared to GLU and untreated, liver and spleen samples): significant downregulation; TGF-β expression [14]: significantly downregulated; also recorded: decreased expression of TGF-β; IL-4 expression ([14]; compared to untreated, spleen and liver samples): significantly downregulated; IL-17 expression ([14]; liver samples, compared to GLU): significant downregulation |
| c1ccc(Oc2ccc(Nc3c4c(nc5ccccc35)CCC4)cc2)cc1 [BZ1-I, N-(4-phenoxyphenyl)-1H,2H,3H-cyclopenta[b]quinolin-9-amine] | 0.4 ± 0.38 | >49.12 | 1.66 | – | 4.26 ± 0.24 | 10 | >11.49 | >24.11 | >44.44 | 3.08 ± 1.11 | 0.69 ± 0.35 | no significant difference | no significant difference | no significant difference | no significant difference | 99.95 | 120 | 162 | mild inflammatory infiltrate in the portal space and nodules in the parenchyma with the presence of giant cells | evident increase in macrophages in the red pulp with the formation of nodules | IC50 [15]: 4.84 ± 0.83 µM; concentration withstood by resistant clones ([3]; after 210 days): 5.5 µM; fold greater activity compared to the GLU treatment group ([12]; 10 mg/kg/day oral vs GLU 50 mg/kg/day i.p.): ~ 21 fold; TGF-β expression [14]: decreased expression of TGF-β |
| CCCCCCCCCCCCCCCCOP(=O)([O-])OCC[N+](C)(C)C [Miltefosine, miltefosine, reference compound] | 2.54 ± 0.57 | >7.87 | 6.66 | 40 | – | – | – | 15.66 | – | – | – | – | – | – | – | – | – | – | – | – | Selectivity THP-1 cells (THP-1 cells; 96 h incubation, listed as miltefosine): 7.87; EC50 [16]: 2.63 to 10.6 µM |
| NC[C@@H]1O[C@H](O[C@H]2[C@@H](O)[C@H](O[C@@H]3[C@@H](O)[C@H](N)C[C@H](N)[C@H]3O[C@H]3O[C@H](CO)[C@@H](O)[C@H](O)[C@H]3N)O[C@@H]2CO)[C@H](N)[C@@H](O)[C@@H]1O [Paromomycin] | – | – | – | – | – | – | – | – | – | – | – | – | – | – | – | – | – | – | – | – | IC50 (L. donovani): 158 to 166 µM |
| Meglumine Antimoniate [reference compound] | – | – | – | – | – | – | – | – | – | – | – | – | – | – | – | 99.21 | 2530 | 12200 | – | – | parasite burden reduction in liver [12, 18]: 98.79%; INF-γ expression ([14]; spleen samples): significant difference; also recorded: increased INF-γ (Th1) expression |

From article PMC12238405 (Communications Biology, 2025)
